# GPR7 antag = GPR7 receptor antagonists, primary screen, cell-based, fluorescence, single concentration; GPR7-expressing cells, fluorescence antagonist assay; 1.1% of 290,000 active; AID 1861, 2009; inhibition, % at 4.4 µM; in the data active = inhibition above about 16%, passing the limit was not always enough;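 also: cells stimulated with the agonist NPW; 0% = agonist with vehicle and 100% = vehicle without agonist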
# GalR3 antagonist = GalR3 antagonists in HEK293 cells, primary screen, cell-based, fluorescence readout | Galanin receptor type 3 (Homo sapiens), O60755 | HEK293 GalR3-CNG cAMP membrane potential fluorescence; galR3 body fused to GalR1 C-terminus | inhibition, % at 3 µM | 0.44% of 360,000 active | AID 651719, 2012;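 active = inhibition above the screen-wide average plus 3 SD, cut at about 13% in these data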;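 also: forskolin and galanin both at EC90 stimulate the cells; cAMP rise reported by CNG channel membrane potential dye signal; 0% = forskolin plus galanin with DMSO and 100% = forskolin alone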
# Target sequence (O60755 1-299 limits assumed): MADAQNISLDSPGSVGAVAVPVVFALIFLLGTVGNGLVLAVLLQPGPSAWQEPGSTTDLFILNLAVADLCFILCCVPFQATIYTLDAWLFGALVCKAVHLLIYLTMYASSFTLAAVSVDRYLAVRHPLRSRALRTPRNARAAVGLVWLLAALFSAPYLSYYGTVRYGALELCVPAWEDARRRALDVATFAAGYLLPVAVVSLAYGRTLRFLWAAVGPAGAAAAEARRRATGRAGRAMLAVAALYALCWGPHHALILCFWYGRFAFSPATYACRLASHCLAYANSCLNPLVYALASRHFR
# CHO parental Ca = ATP-evoked calcium signal inhibitors, parental CHO, primary screen, counter-screen for OX1R antagonist project, cell-based, fluorescence, Fluo-8 calcium dye; inhibition, % at 5.6 µM; parental CHO-K1, ATP-induced calcium, Fluo-8 fluorescence; 0.63% of 330,000 active; AID 463079, 2010;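 active = inhibition above that plate's mean sample inhibition plus 3 SD, cut at about 26% in these data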;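 also: 0% = ATP-challenged DMSO wells and 100% = DMSO wells without ATP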
#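 Test system: untransfected parental CHO cell line. Compound: one dose, 5.6 µM nominal. Detection: intracellular calcium via Fluo-8 no-wash fluorescent dye. Measure: % inhibition. Benchmarks: ATP-challenged DMSO wells low, unchallenged DMSO wells high.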
# OX1R antag-1 = antagonists of human orexin 1 receptor (OX1R) | Orexin/Hypocretin receptor type 1 (Homo sapiens), O43613 | OX1R-expressing cells, FRET antagonist read-out | inhibition, % at 6.6 µM | 1.8% of 330,000 active; in the data active = inhibition mostly above about 38%, no sharp cut-off; inactive = mostly below about 40%;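 also: 0% = agonist challenge alone and 100% = reference antagonist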
# OX1R antag-2 = OX1R (HCRTR1) antagonists, primary screen, fluorescence, CHO/OX1R cells, Fluo-8 calcium, orexin A; Orexin/Hypocretin receptor type 1 (Homo sapiens), O43613; Fluo-8 calcium fluorescence; inhibition, % at 5 µM; 0.43% of 330,000 active; AID 434989, 2010;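 active = inhibition above its plate's threshold, mean inhibition of all tested compounds on the plate plus 3 SD, cut at about 37% in these data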;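 also: 0% = orexin A challenge wells and 100% = SB-334867-A antagonist wells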
# * hit, by the source's call; x = not tested or not shown. In the library only some 3.1% were active in any assay of this set; here they are far more common.
SMILES,GPR7 antag,GalR3 antagonist,CHO parental Ca,OX1R antag-1,OX1R antag-2
Clc1ccccc1CSc1nnc(-c2ccccn2)n1Cc1ccco1,1,1,-24,57*,24
CN(C)S(=O)(=O)c1ccc(/C(O)=C2/C(=O)C(=O)N(CCCN3CCOCC3)C2c2ccncc2)cc1 (stereo not given),x,-4,8,73*,-3
CCOCCOC(=O)c1[nH]c2c(c1C)C(=O)CC(c1ccc(OC)c(OC)c1)C2 (stereo not given),-1,-1,-4,11,-21
COc1ccccc1NS(=O)(=O)c1cccc(NS(=O)(=O)c2cc(C(=O)O)ccc2Cl)c1,x,-4,x,x,x
CC(=O)Oc1ccc2oc(/C=C/N(C)C)c([N+](=O)[O-])c2c1,6,-5,-3,50*,4
O=C(Nc1ccccc1)Nc1ccc(S(=O)(=O)N2CCCCC2)cc1,-12,-4,38*,43,34
NCCCC[C@H]1NC(=O)[C@H](CCC(=O)O)NC(=O)c2cc([N+](=O)[O-])cc(I)c2OCC[C@@H](C(N)=O)NC1=O,-7,x,-6,10,-3
CCOC(=O)C1=CCN(S(=O)(=O)c2ccc(C)cc2)C1c1cccc2ccccc12 (stereo not given),x,-8,x,x,x
CCCNc1nc2c(c(=O)n(C)c(=O)n2C)n1CCc1ccccc1,-13,-9,-12,8,2
O=[N+]([O-])c1c(NCCCO)cc(Sc2nc3ccccc3s2)c2nonc12,4,x,51*,45*,54*
O=C(C1CC1)N1CCN(c2nc3ccccc3s2)CC1,2,0,-13,5,-14
O=C(CSc1cccc[n+]1[O-])NN(c1ccccc1)c1ccccc1,-15,4,-8,1,0
CC(C)N(Cc1nc(-c2ccccc2)no1)S(=O)(=O)c1ccccc1,-11,x,60*,32,-8
O=C(NCCN1CCOCC1)/C(=C\c1ccccc1F)NC(=O)c1ccccc1,0,3,-18,12,-16
CC1CN(C(=O)COC(=O)c2cc([N+](=O)[O-])ccc2Cl)CC(C)O1 (stereo not given),-14,7,-10,41*,-2
O=C(O)c1cccc(NC(=S)NC(=O)c2ccc(-c3ccc(Cl)cc3)o2)c1,15,-5,-10,12,-9
COc1ccc(S(=O)(=O)N2CCCCC2)cc1NC(=O)C1CC(=O)N(Cc2ccccc2)C1 (stereo not given),x,-4,-13,-5,-40
Cc1ccc(N2C(=O)CC(Sc3nc4ccccc4o3)C2=O)cc1Cl (stereo not given),-9,-1,-18,5,4
C=CCn1c(=N)c(C(=O)NCCCOC)cc2c(=O)n3cccc(C)c3nc21,18,-1,-5,61*,-20
O=[N+]([O-])c1c(NCCO)cc(N2CCCCCC2)c2nonc12,-1,-9,-7,42,-18
CCC(C)(C(=O)NC1CCCCC1)N(Cc1ccco1)C(=O)c1cnccn1 (stereo not given),16*,-5,-15,15,-17
CN1CCCN(c2ccc([N+](=O)[O-])cc2)CC1,17,-9,-7,23,-9
CN1CCCN(c2cc(-c3ccc4ccccc4c3)nc3ccnn23)CC1,x,-3,x,x,x
COc1cc(/C=C2\SC(=S)N(NS(=O)(=O)c3ccccc3)C2=O)ccc1O,-9,-2,44*,47,24
O=C(Cc1cccs1)N=Nc1c(O)[nH]c2ccccc12,4,-7,-10,17,-14
SMILES,GPR7 antag,GalR3 antagonist,CHO parental Ca,OX1R antag-1,OX1R antag-2
CC(=O)c1cccc(NC(=O)c2ccc(-c3ccccc3[N+](=O)[O-])o2)c1,-16,5,-26,69*,-7
C=CCOc1ccc(/C=N/NC(=O)c2cc3c(OC)cc(OC)cc3[nH]2)cc1,-20,-8,-20,48*,14
Cc1cc(C(F)F)n2nc(C(=O)Nc3sc4c(c3C(N)=O)CCC4)nc2n1,-13,-1,-4,57*,-2
COc1ccc(S(=O)(=O)N(C(=O)c2ccco2)c2cc3sc(=O)oc3c3ccccc23)cc1,-11,3,66*,2,60*
O=C(Cc1ccc([N+](=O)[O-])cc1)N/N=C/c1ccc([N+](=O)[O-])o1,-10,-4,7,30,12
COc1ccc2c(c1)c1nnc(SCC(=O)NC3CC3)nc1n2C,-7,-7,-10,85*,-11

# Source: PubChem (The Scripps Research Institute Molecular Screening Center)
